# Assay outcomes from PubChem.
# ROMK primary: modulates human ROMK potassium channel activity; P48048; Tet-inducible ROMK, thallium flux fluorescence; actives lie on both sides; B-score at 10 µM; hit rate 2% among 130,000;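 active = signal ratio slope over the read window, or its plate-corrected B-score, at least 3 SD from the plate mean, either direction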;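 also: B-score of the F/F0 ratio slope over 7 to 12 s after thallium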
# Diaph inh CS: inhibits diaphorase or chemically oxidizes, flagging diaphorase assay artifacts. AID 1217. inhibition, % at 20 µM. diaphorase resazurin-to-resorufin fluorescence, NADH, 16 min; bacterial (C. kluyveri) enzyme, not human. hit rate 0.69% among 190,000;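 active = primary screen inhibition at 20 µM above a set limit, cut at about 50% in these data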;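 also: plate controls were DMSO with full reaction for no effect and wells lacking NADH for full effect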
#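 Test system: diaphorase enzyme from Clostridium kluyveri; amount: diaphorase at 0.14 U/mL in enzyme working solution; detection: fluorescence of resorufin formed from resazurin, Ex 544/Em 590 nm; times: reaction incubation of 16 min at room temperature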
# Diaphorase act: counter-screen for diaphorase-based assays: diaphorase activators and chemical reducers; Diaphorase/resazurin coupled assay, resorufin fluorescence, 16 min; active compounds read high; 1 = vehicle wells, 0 = NADH-free wells; hit rate 0.005% among 190,000; activation factor at 20 µM; AID 1229;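 active = diaphorase activity raised at least twofold by the compound at 20 µM; inactive = activation factor below 2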
#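 test system = bacterial diaphorase enzyme (C. kluyveri) | quantity = enzyme 0.07 U/mL final | reagent = NADH substrate 0.114 mM plus resazurin dye 0.1 mM, final | incubation = 16 min enzyme reaction, ambient temperature | buffer or medium = HEPES pH 7.4 buffer with MgCl2 and Tween 20 | signal = fluorescence of resorufin, 544 nm excitation, 590 nm emission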
# Cl transport mod: modulates chloride dependent transport by human KCC2 | Q9H2X9 | KCC2 cells, thallium flux FluoZin-2 fluorescence | B-score of Tl+ flux slope (higher = more flux/activation; lower = inhibition) at 10 µM | hit rate 2.2% among 190,000 | AID 1456;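 active = thallium flux slope and its plate-corrected score both differing from the plate sample mean at a set confidence after two filtering rounds, in either direction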;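 also: slope of fluorescence scaled to starting intensity during 10 to 20 s after thallium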
# Target sequence (Q9H2X9 whole entry, looked up): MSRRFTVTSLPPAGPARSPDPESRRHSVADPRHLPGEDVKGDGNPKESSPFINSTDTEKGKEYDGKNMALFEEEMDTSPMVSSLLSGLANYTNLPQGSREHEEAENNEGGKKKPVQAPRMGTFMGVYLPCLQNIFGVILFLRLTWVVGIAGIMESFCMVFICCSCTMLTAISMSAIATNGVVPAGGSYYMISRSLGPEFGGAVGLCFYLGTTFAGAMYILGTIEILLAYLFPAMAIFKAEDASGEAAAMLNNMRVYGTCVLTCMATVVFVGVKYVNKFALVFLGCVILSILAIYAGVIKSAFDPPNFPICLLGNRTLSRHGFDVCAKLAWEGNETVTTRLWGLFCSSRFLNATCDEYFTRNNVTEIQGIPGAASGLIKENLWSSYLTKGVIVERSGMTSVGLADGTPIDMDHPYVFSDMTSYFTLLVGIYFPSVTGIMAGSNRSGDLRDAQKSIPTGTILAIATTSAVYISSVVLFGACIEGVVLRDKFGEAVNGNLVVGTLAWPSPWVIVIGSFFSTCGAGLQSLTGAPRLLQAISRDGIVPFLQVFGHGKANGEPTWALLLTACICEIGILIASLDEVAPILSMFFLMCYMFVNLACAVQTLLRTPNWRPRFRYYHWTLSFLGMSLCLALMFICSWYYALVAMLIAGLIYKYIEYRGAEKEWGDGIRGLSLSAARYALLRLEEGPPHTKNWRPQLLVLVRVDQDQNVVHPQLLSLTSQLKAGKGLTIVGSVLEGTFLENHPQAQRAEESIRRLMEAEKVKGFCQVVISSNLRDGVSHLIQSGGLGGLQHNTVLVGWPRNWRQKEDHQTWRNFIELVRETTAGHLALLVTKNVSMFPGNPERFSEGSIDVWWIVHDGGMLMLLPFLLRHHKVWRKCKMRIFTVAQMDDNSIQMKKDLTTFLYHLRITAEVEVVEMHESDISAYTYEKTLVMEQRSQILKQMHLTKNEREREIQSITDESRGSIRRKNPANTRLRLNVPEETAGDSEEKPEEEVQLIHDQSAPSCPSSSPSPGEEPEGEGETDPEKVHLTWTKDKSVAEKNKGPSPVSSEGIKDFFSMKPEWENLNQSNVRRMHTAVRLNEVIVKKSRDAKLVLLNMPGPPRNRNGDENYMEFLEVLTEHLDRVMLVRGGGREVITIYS
# WT yeast gro inh: growth inhibition of WT yeast, mitochondrial fusion screen; mitochondrial fusion phenotypic screen, WT strain; inhibition, % at 10 µM; hit rate 2.1% among 190,000; in the data active = inhibition above about 58%; tested in S. cerevisiae
# Lmaj promast: inhibitors of Leishmania major promastigote growth; Leishmania major promastigotes, resazurin fluorescence viability; inhibition, % at 10 µM; hit rate 9% among 200,000; AID 1063; in the data active = inhibition above about 50%;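 also: promastigotes grown with compound for 44 hours at 28 °C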
# KCC2 sec1: confirmation of human KCC2 transport modulators. shares compounds with Cl transport mod. HEK293-KCC2, thallium flux, FluoZin2 fluorescence; active compounds read high. normalised thallium flux (F/F0 slope) at 10 µM. hit rate 15% among 3,700. AID 1713;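 active = thallium flux slope above the same plate's solvent-only control mean plus 3 SD; inconclusive = the two replicate wells disagree; inactive = no significant difference from solvent-only control wells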
# KCC2 bumet counter: bumetanide-insensitive thallium flux in KCC2 cells with ouabain, counter-screen; shares compounds with Cl transport mod; HEK293-KCC2 + bumetanide/ouabain, thallium flux FluoZin2; active compounds read high; normalized thallium flux at 10 µM; hit rate 49% among 3,700; AID 1714;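 active = thallium entry rate above the same plate's blocked-transporter control wells by more than 3 SD; inconclusive = the two repeat wells disagree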;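 also: raw slope of fluorescence over initial fluorescence between 10 and 20 s after thallium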
# KCC2 sec2: confirmation of human KCC2 transport modulators; shares compounds with Cl transport mod; AID 1715; hit rate 23% among 3,700; HEK293-KCC2, thallium flux FluoZin2 fluorescence; actives lie on both sides; F/F0 rise rate, 10–20 s post-thallium; normalized thallium flux at 10 µM;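 active = thallium flux slope more than 3 SD above or below the plate's solvent-only control mean, mostly below; inconclusive = the two repeat wells disagreed; inactive = no significant shift from solvent-only controls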;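 also: raw slope with 0.1% DMSO as baseline and bumetanide as block control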
# HEK293 Tl flux: counter-screen for KCC2 modulators: effect in parental HEK293 cells. shares compounds with Cl transport mod. thallium flux rate (normalised fluorescence) at 10 µM. thallium flux FluoZin2, ouabain; baseline-ratio fluorescence slope, 10–20 s after thallium. hit rate 46% among 3,700. AID 1716;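 active = thallium flux rate significantly above the same plate's solvent-only control wells, beyond their mean plus 3 SD; inconclusive = the two replicate wells gave conflicting results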
# KCC2 retest ouab: confirmation of human KCC2 modulators with ouabain | shares compounds with Cl transport mod | HEK293-KCC2, thallium flux FluoZin2 fluorescence; bidirectional: low = inhibitor, high = activator | raw Tl+ flux slope (below DMSO = inhibition, above = activation) at 10 µM | hit rate 48% among 3,700 | AID 1717;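 active = thallium flux slope beyond 3 SD from same-plate DMSO control mean in most replicates, usually higher, sometimes lower; inconclusive = repeat tests gave conflicting results; inactive = no significant difference from controls in most replicates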;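 also: slope of initial-normalized fluorescence between seconds 10 and 20 after thallium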
# HEK293 Tl flux2: parental HEK flux effect, counter-screen 2; shares compounds with Cl transport mod; HEK293 parental, thallium flux FluoZin-2 fluorescence slope; thallium flux slope at 10 µM; hit rate 33% among 3,700;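 active = thallium flux slope above the same plate's solvent-control mean plus 3 SD in both duplicate wells; inconclusive = duplicate wells that disagreed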;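 also: run without ouabain in cells lacking the KCC2 cotransporter; slope of fluorescence scaled to its starting value between 10 and 20 s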
# * = called active by the depositor; ? = inconclusive; / = no result given. A selection: hits, their analogues and other compounds. The true share with any hit is near 12%.
SMILES,ROMK primary,Diaph inh CS,Diaphorase act,Cl transport mod,WT yeast gro inh,Lmaj promast,KCC2 sec1,KCC2 bumet counter,KCC2 sec2,HEK293 Tl flux,KCC2 retest ouab,HEK293 Tl flux2
O=C1/C(=C/c2ccccc2O)SC(=S)N1Cc1cccnc1,/,7,0.9,10*,10,88*,0.0062,0.017*,?,0.025*,0.027*,0.023*
NC(=O)[C@@H]1CCCNc2c(I)cc([N+](=O)[O-])cc2C(=O)N[C@@H](CCC(=O)O)C(=O)N[C@@H](CO)C(=O)N1,0.48,9,0.9,0.038,-15,-9,/,/,/,/,/,/
O=C(NC(=S)N1CCN(c2nc(-c3ccccc3)cs2)CC1)c1cccnc1,1.1,30,0.7,34*,44,-5,0.028*,0.11*,?,0.041*,0.07*,0.015*
CCCC12CN3CC(CCC)(CN(C1)C3c1ccco1)C2=O (stereo not given),/,/,/,0.13,/,/,/,/,/,/,/,/
O=[N+]([O-])c1cccc(C(=Nc2ccccc2)NO)c1,/,12,0.9,0.28,-10,3,/,/,/,/,/,/
O=S(=O)(NCCSc1ccccc1)c1ccc2c(c1)OCCO2,-0.093,5,1,/,-15,-6,?,0.0046,0.032,0.0063,?,0.011
COc1cc(C(=S)N2CCOCC2)ccc1OC(=O)Cc1ccc(F)cc1,-0.047,10,0.9,-4.8*,0,-8,0.0089,0.0057,0.028*,0.0074,0.015*,0.011
O=C(C1CCCCC1)N1CCCC(c2nc3c(nnn3Cc3ccccc3)c(=O)[nH]2)C1 (stereo not given),-0.39,13,0.9,/,-5,-1,0.0058,?,0.026*,0.0061*,0.016*,?
OCCC1CN(Cc2cccn2-c2ncccn2)CCN1C1CCCC1 (stereo not given),-0.99,-13,1.1,/,11,12,/,/,/,/,/,/
CN1C(=O)CSc2ccc(NC(=O)N3CCN(c4ccccn4)CC3)cc21,/,3,1,0.19,-18,-2,/,/,/,/,/,/
CCc1nnc(NC(=O)c2ccc(S(=O)(=O)N(CC(C)C)CC(C)C)cc2)o1,/,0,1,5.1*,72*,96*,0.012*,0.019*,0.03,0.01*,0.022*,0.0099
O=C1NC(N2CCOCC2)=N/C1=C/c1ccc2c(c1)OCO2,-0.31,4,1,1.3,2,-1,/,/,/,/,/,/
CCC(CC)NC(=O)COC(=O)c1ccc(NS(=O)(=O)c2ccc3c(c2)OCCO3)cc1,0.93,14,0.9,2.7*,3,2,0.0088,0.0074,0.03,0.0069,0.02,0.01*
O=C1c2ccccc2C(O)N1Cc1cccs1 (stereo not given),/,3,1,0.025,-18,-1,/,/,/,/,/,/
Cc1ccc(CN2CCN(Cc3ccc(-n4cccn4)cc3C)CC2CCO)cc1 (stereo not given),-1.1,7,0.9,-1.2,-4,21,/,/,/,/,/,/
CC/C(=N\NC(=S)Nc1cccc(C)c1)c1ccccc1,0.19,5,0.9,34*,71*,3,0.021*,0.1*,0.038,?,0.067*,0.028*
COc1ccc(/C(O)=C2/C(=O)C(=O)N(CCN(C)C)C2c2ccccn2)cc1OC (stereo not given),0.18,11,0.9,4*,15,8,0.0089,0.0074,0.029,?,0.021,?
COC(=O)c1c(NC(=S)Nc2cc(OC)c(Cl)cc2OC)sc2c1CCCCC2,0.31,17,0.8,6.9*,0,-1,0.015*,0.025*,0.034,0.011*,0.024,?
CCN(C(=O)c1cc2cc(OC)ccc2oc1=O)c1cccc(C)c1,-0.24,18,0.8,-0.34,10,-2,/,/,/,/,/,/
